How the values were obtained:
[1] = assay type: in vivo; conditions: mice, intravenous, 0.02 mg/mouse as ICG, brains harvested after 48 h
In short: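 Mice received the test compound or free ICG alone by intravenous injection. Brains were harvested 48 h later and imaged for near-infrared ICG fluorescence, with instrument sensitivity set to 1,600–3,000 (fluorescence intensity a.u.).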

[2] = system: VIPR2; conditions: read-out: antagonist activity IC50; cited from earlier work

CC1(C)C(/C=C/C=C/C=C/C=C2\N(CCCCS(=O)(=O)O)c3ccc4ccccc4c3C2(C)C)=[N+](CCCCS(=O)(=O)[O-])c2ccc3ccccc3c21 [ICG, indocyanine green, reference compound]
ICG fluorescence in the brain [1]: but not in the brains

CCCC[C@@H]1NC(=O)[C@H](CCC(=O)O)NC(=O)[C@H](C)NC(=O)[C@H](CC(C)C)NC(=O)[C@H](CCCC)NC(=O)[C@H](Cc2ccc(O)cc2)NC(=O)[C@H](CCCCN)NC(=O)[C@H](Cc2ccc(O)cc2)NC(=O)[C@H]([C@@H](C)O)NC(=O)[C@@H](NC(=O)[C@@H]2CCCN2C(=O)[C@@H](NC(=O)CNC(=O)CCOCCOCCOCCOCCn2nnc3c2-c2ccccc2CN(C(=O)CCNC(=O)CCOCCOCCOCCOCCOCCC(=O)NCCC(=O)N2Cc4ccccc4-c4c(nnn4CCNC(=O)CCCCCN4C(=CC=CC=CC=CC5=[N+](CCCCS(=O)(=O)[O-])c6ccc7ccccc7c6C5(C)C)C(C)(C)c5c4ccc4ccccc54)-c4ccccc42)c2ccccc2-3)[C@@H](C)O)CSSC[C@@H](C(=O)O)NC1=O [ICG-KS-487]
ICG fluorescence in the brain [1]: Fluorescence was clearly observed

Ac-(CPPYLP[KYLC)D]LI-NH2 (bicyclic or more) [KS-133]
IC50 [2]: 25 nM

From publication PMC11350716 (JACS Au, 2024)
